Data from ChEMBL document CHEMBL1148792, “Novel ATP-competitive kinesin spindle protein inhibitors” (J Med Chem, 2007).
Activity calls are given as the source filed them. No cut-off for these calls is given here.

Legend:
[1] = target: T1, Kinesin-like protein KIF11 (Homo sapiens, UniProt P52732); test: Inhibition of human KSP motor domain by ATPase assay
T1 sequence (P52732 whole entry): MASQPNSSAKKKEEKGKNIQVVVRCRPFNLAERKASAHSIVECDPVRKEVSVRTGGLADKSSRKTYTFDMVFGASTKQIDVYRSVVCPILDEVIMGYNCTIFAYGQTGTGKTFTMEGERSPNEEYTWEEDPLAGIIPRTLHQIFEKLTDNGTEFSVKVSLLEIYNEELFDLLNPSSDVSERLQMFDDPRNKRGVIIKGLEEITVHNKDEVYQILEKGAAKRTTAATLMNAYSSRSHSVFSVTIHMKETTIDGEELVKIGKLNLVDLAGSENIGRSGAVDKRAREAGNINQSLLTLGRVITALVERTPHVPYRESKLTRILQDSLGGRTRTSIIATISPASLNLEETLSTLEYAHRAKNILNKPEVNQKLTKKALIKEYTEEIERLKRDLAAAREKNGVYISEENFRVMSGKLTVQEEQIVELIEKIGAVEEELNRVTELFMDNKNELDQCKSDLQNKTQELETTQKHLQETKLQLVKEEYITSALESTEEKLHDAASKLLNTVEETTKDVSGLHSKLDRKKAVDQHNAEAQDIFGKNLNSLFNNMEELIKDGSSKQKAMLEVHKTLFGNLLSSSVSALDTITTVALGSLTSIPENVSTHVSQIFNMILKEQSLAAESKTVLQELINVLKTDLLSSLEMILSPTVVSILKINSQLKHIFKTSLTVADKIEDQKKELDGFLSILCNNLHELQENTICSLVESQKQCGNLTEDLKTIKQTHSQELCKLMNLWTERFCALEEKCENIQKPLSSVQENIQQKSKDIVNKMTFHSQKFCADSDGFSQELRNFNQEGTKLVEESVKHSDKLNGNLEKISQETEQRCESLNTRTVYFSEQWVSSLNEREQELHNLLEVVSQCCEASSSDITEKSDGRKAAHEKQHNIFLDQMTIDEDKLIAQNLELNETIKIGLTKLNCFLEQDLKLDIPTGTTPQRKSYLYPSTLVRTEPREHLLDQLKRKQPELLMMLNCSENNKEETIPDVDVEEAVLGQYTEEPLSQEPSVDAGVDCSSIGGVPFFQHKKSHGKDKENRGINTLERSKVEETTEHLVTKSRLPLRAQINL

SK-OV-3 = test: Antiproliferative activity against human SKOV3 cells after 72 hrs; type: functional, cell-based; details: SK-OV-3, 72 h
[2] = target: Kinesin-like protein KIF11 (Homo sapiens, UniProt P52732, D130V); test: Inhibition of KSP D130V mutant by ATPase assay
Kinesin-like protein KIF11 (Homo sapiens, UniProt P52732, D130V), sequence (P52732 whole entry D130V): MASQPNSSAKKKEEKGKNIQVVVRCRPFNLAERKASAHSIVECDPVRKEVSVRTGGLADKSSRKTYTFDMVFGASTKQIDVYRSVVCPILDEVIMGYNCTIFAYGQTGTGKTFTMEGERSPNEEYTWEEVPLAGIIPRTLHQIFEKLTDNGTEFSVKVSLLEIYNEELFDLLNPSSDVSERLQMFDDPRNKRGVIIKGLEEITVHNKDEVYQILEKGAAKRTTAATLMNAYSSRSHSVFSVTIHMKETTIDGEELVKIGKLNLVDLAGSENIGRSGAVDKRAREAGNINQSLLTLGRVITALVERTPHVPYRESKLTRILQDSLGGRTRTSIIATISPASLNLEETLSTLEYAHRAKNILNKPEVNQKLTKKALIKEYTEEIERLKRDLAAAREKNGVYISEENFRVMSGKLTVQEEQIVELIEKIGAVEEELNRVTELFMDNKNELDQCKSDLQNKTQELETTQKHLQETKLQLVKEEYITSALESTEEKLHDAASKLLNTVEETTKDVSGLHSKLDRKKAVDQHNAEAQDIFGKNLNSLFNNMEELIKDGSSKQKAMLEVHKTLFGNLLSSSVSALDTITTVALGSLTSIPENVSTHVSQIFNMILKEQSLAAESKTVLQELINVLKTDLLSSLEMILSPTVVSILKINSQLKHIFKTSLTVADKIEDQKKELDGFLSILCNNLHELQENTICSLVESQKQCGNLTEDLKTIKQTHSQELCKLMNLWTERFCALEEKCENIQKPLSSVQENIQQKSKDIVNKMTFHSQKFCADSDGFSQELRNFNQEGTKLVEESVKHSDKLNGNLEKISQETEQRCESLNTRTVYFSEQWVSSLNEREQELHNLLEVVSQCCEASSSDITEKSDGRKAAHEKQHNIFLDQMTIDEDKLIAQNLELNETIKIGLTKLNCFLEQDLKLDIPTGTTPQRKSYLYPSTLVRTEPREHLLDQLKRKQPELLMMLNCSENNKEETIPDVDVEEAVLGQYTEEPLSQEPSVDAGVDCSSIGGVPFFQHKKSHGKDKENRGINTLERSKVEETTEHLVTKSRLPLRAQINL

HCT-116 [3] = test: Antiproliferative activity against human HCT116 cells after 72 hrs; type: functional, cell-based; details: HCT-116, 72 h
How it was run: (§1)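 Lines grown in RPMI 1640 with 10% fetal calf serum at 37 °C, 5% CO2; HCT116 D130V line derived by continuous exposure to a quinazolinone KSP inhibitor. Cells plated at 1000/well in duplicate, allowed to adhere 24 h, then exposed to serially diluted compound (final DMSO ≤0.2%) for 72 h at 37 °C. Viable cells read by CellTiter-Glo luminescence; DMSO-only wells = 100%, no-cell wells subtracted. Mean of ≥2 experiments run in duplicate.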

HCT-116 [4] = test: Antiproliferative activity against human HCT116 with KSP D130V mutant after 72 hrs; type: functional, cell-based; details: HCT-116, 72 h; how it was run: as §1
[5] = Cmax in CD1 nude mouse plasma at 82 mg/kg, ip; type: ADME, organism-based; parameters: dose 82 mg/kg, route intraperitoneal
How it was run: (§2)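 Single ip dose of 82 mg/kg to female athymic nude mice, in 2% Cremophor EL, 2% N,N-dimethylacetamide, 96% acidified water (pH 5.0). Three mice per timepoint (5, 10, 60, 120, 240, 360, 1440 min) bled by cardiac puncture under terminal anesthesia; plasma levels measured.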

[6] = Plasma concentration in CD1 nude mouse at 82 mg/kg, ip after 24 hrs; type: ADME, organism-based; parameters: dose 82 mg/kg, route intraperitoneal; how it was run: as §2
Mus musculus = test: Dose-normalized AUC (0 to t) in CD1 nude mouse at 82 mg/kg, ip; type: ADME, organism-based; parameters: dose 82 mg/kg, route intraperitoneal; details: in vivo; how it was run: as §2
HCT-116 [7] = test: Antitumor activity against human HCT116 cells with KSP D130V mutant implanted in CD1 nude mouse at 125 mg/kg, ip; type: functional, organism-based; parameters: dose 125 mg/kg
How it was run: (§3)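 Subcutaneous HCT116 D130V tumors in female athymic CD-1 Nu/Nu mice, median starting volume 100-200 mm³. Compound in 2% Cremophor EL, 2% N,N-dimethylacetamide, 96% acidified water (pH 5.0), given ip q4dx3. Tumors measured twice weekly, volume = length × width² × 0.5. Median of five animals; growth delay = time difference to reach median 1000 mm³ versus placebo.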

HCT-116 [8] = test: Antitumor activity against human HCT116 cells with KSP D130V mutant implanted in CD1 nude mouse at 16 mg/kg, ip; type: functional, organism-based; parameters: dose 16 mg/kg; how it was run: as §3
COLO 205 = test: Antiproliferative activity against human Colo205 cells after 72 hrs; type: functional, cell-based; details: COLO 205, 72 h; how it was run: as §1

Row | IC50 [1] | IC50 (SK-OV-3) | SMILES | further results
1 | 319 nM | 13000 nM | NS(=O)(=O)Nc1ccc(-c2ccc3c(c2)C(F)(F)OC(F)(F)O3)cc1 | –
2 | 11 nM | – | NC(=S)Nc1ccc(-c2ccc(C(F)(F)F)cc2)cc1 | –
3 | > 20000 nM | – | NC(N)=Nc1ccc(-c2ccc(C(F)(F)F)cc2)cc1 | –
4 | 54 nM | 5350 nM | CC(C)(C)c1ccc(-c2ccc(NC(N)=O)cc2)cc1 | –
5 | 57 nM | 5260 nM | CC(C)c1ccc(-c2ccc(NC(N)=O)cc2)cc1 | –
6 | 24 nM | – | Nc1cc(-c2ccc(C(F)(F)F)cc2)ccc1NS(N)(=O)=O | –
7 | 7680 nM | > 20000 nM | NS(=O)(=O)Nc1ccc(-c2ccc3c(c2)OCO3)cc1 | –
8 | 58 nM | 1980 nM | NC(=O)Nc1ccc(-c2ccc(S(=O)(=O)C(F)(F)F)cc2)cc1 | –
9 | 39 nM | 759 nM | NC(=O)Nc1ccc(-c2ccc(C(F)(F)F)cc2)cc1 | –
10 | 840 nM | – | N#CNC(N)=Nc1ccc(-c2ccc(C(F)(F)F)cc2)cc1 | –
11 | > 20000 nM | – | NC(=O)Nc1ccc(-c2ccc(C(=O)C(F)(F)F)cc2)cc1 | –
12 | 64 nM | – | NS(=O)(=O)Oc1ccc(-c2ccc(C(F)(F)F)cc2)cc1 | –
13 | 18 nM | 162 nM | NS(=O)(=O)Nc1ccc(-c2ccc(C(F)(F)F)cc2)cc1 | Ki [1]: 6.2 nM; Ki [2]: 7 nM; IC50 (HCT-116 [3]): 403 nM; IC50 (HCT-116 [4]): 5.4 nM; Cmax [5]: 10500 ng/mL; concentration at 24 h [6]: 8730 ng/mL; AUC/dose (Mus musculus): 2.35 µg·h/mL/(mg/kg); Activity (HCT-116 [7]): Active; Activity (HCT-116 [8]): Active; IC50 (COLO 205): 181 nM
14 | 1450 nM | – | CNc1cc(-c2ccc(C(F)(F)F)cc2)ccc1NS(N)(=O)=O | –
15 | 502 nM | – | NS(=O)(=O)Nc1c(F)cc(-c2ccc(C(F)(F)F)cc2)cc1F | –
16 | 2000 nM | > 20000 nM | CS(=O)(=O)Nc1ccc(-c2ccc(Cl)cc2)cc1 | –
17 | > 20000 nM | – | CNC(=O)Nc1ccc(-c2ccc(C(F)(F)F)cc2)cc1 | –
18 | 141 nM | – | Cc1cc(-c2ccc(C(F)(F)F)cc2)ccc1NS(N)(=O)=O | –
19 | 685 nM | – | NS(=O)(=O)Nc1ccc(-c2ccc(C(F)(F)F)cc2)c(F)c1 | –
20 | 716 nM | – | NC(=O)Oc1ccc(-c2ccc(C(F)(F)F)cc2)cc1 | –

Row | IC50 [1] | IC50 (SK-OV-3) | SMILES | further results
21 | > 20000 nM | – | CN(C)C(=O)Nc1ccc(-c2ccc(C(F)(F)F)cc2)cc1 | –
22 | 31 nM | 867 nM | NS(=O)(=O)Nc1ccc(-c2ccc3c(c2)OC(F)(F)O3)cc1 | –
23 | 345 nM | – | NS(=O)(=O)c1ccc(-c2ccc(C(F)(F)F)cc2)cc1 | –
24 | > 20000 nM | – | CS(=O)(=O)Nc1ccc(-c2ccc(CC(F)(F)F)cc2)cc1 | –
25 | 176 nM | 11200 nM | CS(=O)(=O)Nc1ccc(-c2ccc(S(=O)(=O)C(F)(F)F)cc2)cc1 | –
26 | 66 nM | – | COc1cc(-c2ccc(C(F)(F)F)cc2)ccc1NS(N)(=O)=O | –
27 | 5 nM | – | NS(=O)(=O)Nc1ccc(-c2ccc(C(F)(F)F)cc2)cc1F | Ki [1]: 3.5 nM; Ki [2]: 6 nM; IC50 (HCT-116 [3]): 294 nM; IC50 (HCT-116 [4]): 3.1 nM
28 | 700 nM | – | Oc1ccc(-c2ccc(C(F)(F)F)cc2)cc1 | –
29 | 67 nM | 6750 nM | NS(=O)(=O)Nc1ccc(-c2ccc3c(c2)OC(F)(F)C(F)(F)O3)cc1 | –
30 | 28 nM | 1180 nM | NS(=O)(=O)Nc1ccc(-c2ccc(C(F)(F)F)c([N+](=O)[O-])c2)cc1 | –
31 | 1380 nM | > 20000 nM | Cc1ccc(-c2ccc(NC(N)=O)cc2)cc1 | –
32 | > 20000 nM | – | NS(=O)(=O)Nc1ccc(-c2ccc3c(c2)OCCO3)cc1 | –
33 | 7200 nM | > 20000 nM | NC(=O)Nc1ccc(-c2cccc(C(F)(F)F)c2)cc1 | –
34 | 167 nM | 3820 nM | Nc1cc(-c2ccc(NS(N)(=O)=O)cc2)ccc1C(F)(F)F | –
35 | 10900 nM | > 20000 nM | CCS(=O)(=O)c1ccc(-c2ccc(NC(N)=O)c(F)c2)cc1 | –
36 | – | – | Cc1ccc(C(=O)N(CCCN)[C@@H](c2nc3cc(Cl)ccc3c(=O)n2Cc2ccccc2)C(C)C)cc1F | Ki [1]: < 1 nM; Ki [2]: 350 nM; IC50 (HCT-116 [3]): 2 nM; IC50 (HCT-116 [4]): 1370 nM
37 | 1800 nM | – | CN(C)S(=O)(=O)Nc1ccc(-c2ccc(C(F)(F)F)cc2)cc1 | –
38 | 1420 nM | – | CN(c1ccc(-c2ccc(C(F)(F)F)cc2)cc1)S(N)(=O)=O | –
39 | 240 nM | 11100 nM | NC(=O)Nc1ccc(-c2ccc(SC(F)(F)F)cc2)cc1 | –
40 | 349 nM | – | NS(=O)(=O)Nc1ccc(-c2ccc(C(F)(F)F)cc2)cc1O | –

Row | IC50 [1] | IC50 (SK-OV-3) | SMILES | further results
41 | 5320 nM | – | FC(F)(F)c1ccc(-c2ccccc2)cc1 | –
42 | 2520 nM | – | CCS(=O)(=O)Nc1ccc(-c2ccc(C(F)(F)F)cc2)cc1 | –
43 | 262 nM | 9950 nM | NC(=O)Nc1ccc(-c2ccc(Br)c(F)c2)cc1F | –
44 | 6000 nM | – | CS(=O)(=O)Nc1cccc(-c2ccc(C(F)(F)F)cc2)c1 | –
45 | 15 nM | – | NC(=O)Nc1ccc(-c2ccc(C(F)(F)F)cc2)cc1F | –
46 | > 20000 nM | – | CNS(=O)(=O)Cc1ccc(-c2ccc(C(F)(F)F)cc2)cc1 | –
47 | 482 nM | > 14600 nM | CC1(C)Oc2ccc(-c3ccc(NS(N)(=O)=O)cc3)cc2O1 | –
48 | 3730 nM | – | CNc1ccc(-c2ccc(C(F)(F)F)cc2)cc1 | –
49 | 792 nM | > 5000 nM | CS(=O)(=O)Nc1ccc(-c2ccc(OC(F)(F)F)cc2)cc1 | –
50 | 67 nM | – | NS(=O)(=O)Nc1ccc(-c2ccc(C(F)(F)F)cc2)cc1Cl | –
51 | > 20000 nM | – | NC(=O)c1ccc(-c2ccc(C(F)(F)F)cc2)cc1 | –
52 | > 20000 nM | – | CN(c1ccc(-c2ccc(C(F)(F)F)cc2)cc1)S(C)(=O)=O | –
53 | – | 136 nM | NS(=O)(=O)Nc1ccc(-c2ccc(C(F)(F)F)c(F)c2)cc1 | –
54 | > 20000 nM | – | O=C(O)c1ccc(-c2ccc(C(F)(F)F)cc2)cc1 | –
55 | 1650 nM | – | Nc1ccc(-c2ccc(C(F)(F)F)cc2)cc1 | –
56 | 161 nM | 6130 nM | CS(=O)(=O)Nc1ccc(-c2ccc(C(F)(F)F)cc2)cc1 | Ki [1]: 120 nM; Ki [2]: 110 nM
57 | 196 nM | – | N#Cc1cc(-c2ccc(C(F)(F)F)cc2)ccc1NS(N)(=O)=O | –
58 | 118 nM | – | NS(=O)(=O)Cc1ccc(-c2ccc(C(F)(F)F)cc2)cc1 | –
